# This is a sample that favours compounds with a hit; in the whole collection about 1.3% have one here.
# PP1 counter: counter-screen for PP5 inhibitors: inhibitors of human PP1-alpha; hit rate 0.9% among 320,000; inhibition, % at 6.7 µM; purified PP1alpha, OMFP fluorescence; AID 2235; P62136;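 active = inhibition above the mean inhibition of all tested compounds plus 3 SD, computed separately for each screening campaign, cut at about 15% in these data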
# Target sequence (P62136 whole entry, looked up): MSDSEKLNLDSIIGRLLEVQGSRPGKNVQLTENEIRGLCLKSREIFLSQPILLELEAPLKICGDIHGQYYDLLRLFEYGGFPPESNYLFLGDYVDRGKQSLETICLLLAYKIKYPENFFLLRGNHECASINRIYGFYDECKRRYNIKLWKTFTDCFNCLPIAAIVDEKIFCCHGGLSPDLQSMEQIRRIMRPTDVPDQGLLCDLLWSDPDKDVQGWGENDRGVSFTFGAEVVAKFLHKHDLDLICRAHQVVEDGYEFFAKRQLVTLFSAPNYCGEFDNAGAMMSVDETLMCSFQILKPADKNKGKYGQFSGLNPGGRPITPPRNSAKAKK
# NR2E3 ag-1: human photoreceptor-specific nuclear receptor agonism. Q9Y5X4. CHO-S Gal4-NCOR/VP16-NR2E3 two-hybrid, luciferase. hit rate 0.35% among 360,000. inhibition of corepressor binding, % at 3.98 µM;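 active = inhibition above the mean of all tested compounds plus 3 SD, cut at about 70% in these data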;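 also: higher means lower luciferase signal from less NR2E3 corepressor binding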
# NR2E3 ag-2: NR2E3 (human) agonism; GST-NR2E3/biotin-RetCOR TR-FRET, 1536-well; hit rate 0.12% among 320,000; AID 2300; inhibition of corepressor binding, % at 4.78 µM; Q9Y5X4;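 active = percent inhibition above the cutoff of mean plus 3 SD of all tested compounds, set per screening campaign, cut at about 20% in these data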
#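 Test system: GST-NR2E3 and biotin-RetCOR proteins | Quantity: 1.35 nM GST-tagged NR2E3 final | Medium: Tris pH 7.5 | Also added: 7 nM biotin-RetCOR | Dosing: Compound at 4.8 µM, single dose | Timing: 5 h at 4 °C | Detection: Time-resolved FRET | Read-out basis: Percent inhibition | Benchmarks: Biotin wells as high control, 0.6% DMSO wells as low control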
# PP5 inh: PP5 (human) phosphatase inhibition. purified PP5c, OMFP substrate fluorescence. P53041. hit rate 0.18% among 320,000. inhibition, % at 6.7 µM;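 active = inhibition above the campaign's mean inhibition across all tested compounds plus 3 SD, cut at about 9.5% in these data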
# PP1 confirm: confirmation of human PP1 phosphatase inhibitors; inhibition, % at 6.7 µM; purified PP1alpha, OMFP substrate fluorescence; shares compounds with PP1 counter; hit rate 52% among 1,900;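 active = mean PP1 inhibition above a set limit taken from the earlier primary screen, cut at about 15% in these data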
# PP5 inh counter: inhibits human PP5 phosphatase in PP1 counter-screen; shares compounds with PP1 counter; AID 2360; inhibition, % at 6.7 µM; hit rate 4% among 1,900; purified PP5c, OMFP fluorescence;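 active = mean PP5 inhibition over triplicate wells above about 9.5% taken from the earlier PP1 screen, limit read from the data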
# A number is an active result; i = inactive; nt = not tested or not shown.
SMILES,PP1 counter,NR2E3 ag-1,NR2E3 ag-2,PP5 inh,PP1 confirm,PP5 inh counter
CCCn1c(=O)c(C(=O)NNC(=O)c2ccccc2[N+](=O)[O-])c(O)c2ccccc21,20,i,i,i,18,i
Cc1cc(C(=O)CN2C(=O)C(=O)N(C3CCCC3)C2=O)c(C)n1CCc1ccc(F)cc1,18,i,i,i,i,i
Cn1cnnc1SCc1ccc(C(=O)N=Nc2c(O)n(Cc3ccc(Cl)cc3)c3ccccc23)cc1,20,i,i,i,16,i
C=CCn1cc(/C=N/Nc2nc3ccccc3[nH]2)c2ccccc21,22,i,i,i,30,i
CCc1nnc(NC(=O)CSc2sc3c(O)cc(=O)[nH]c3c2C#N)s1,18,i,i,i,i,i
COc1cc(C2c3c(-c4cc(Cl)c(C)cc4O)n[nH]c3C(=O)N2Cc2cccnc2)ccc1O (centres undefined),i,i,i,i,nt,nt
COc1ccc(Cl)cc1NC(=O)c1nnn(CC(=O)Nc2ccc3c(c2)OCO3)c1N,25,i,i,i,26,i
CC(CCc1ccco1)NC(=O)CCc1nnc2ccc(NCc3ccc(Cl)cc3)nn12 (centres undefined),22,i,i,i,17,i
C/C(=N/O)c1ccccn1,36,i,i,i,i,i
O=C(C1=C(O)C(=O)N(CC2CCCO2)C1c1ccccc1Cl)c1ccco1 (centres undefined),i,i,i,i,nt,nt
N#CC1=C2SCN(Cc3ccccc3)CN2C(=O)CC1c1ccc2c(c1)OCO2 (centres undefined),i,i,i,i,nt,nt
O=C(Nc1nc(-c2nc3ccccc3s2)cs1)C1CC1,24,i,i,i,26,i
O=C(O)C1Nc2c(O)cc(Cl)c([N+](=O)[O-])c2C2C=CCC12 (centres undefined),42.3,i,i,i,i,i
CC(C)CNc1ncnc2c1ncn2[C@H]1CN(Cc2ccncc2)C[C@@H](CO)O1,nt,i,nt,nt,nt,nt
CC1(C)C=C2C(=NN(c3ccccc3)C(N)=C2C#N)CO1,33,i,i,i,i,59
O=C(Cc1cccc2ccccc12)N/N=C/c1ccc(O)c([N+](=O)[O-])c1,i,i,i,i,nt,nt
O=C(O)CCN1C(=O)/C(=C\c2cccc(OCC(=O)Nc3ccc(Cl)cc3)c2)SC1=S,24,i,i,i,i,i
CCOC(=O)N1CCN(S(=O)(=O)c2ccc(C(=O)Nc3nnc(CSC)o3)cc2)CC1,18,i,i,i,i,i
O=C(COC(=O)/C=C/c1ccc(Br)o1)Nc1ccc2[nH]c(=O)[nH]c2c1,20.6,i,i,i,25.3,i
Cc1cccc(NC(=O)CN2C(=O)N/C(=C\c3ccc(N4CCOCC4)cc3)C2=O)c1,20,i,i,i,25,i
Cc1[nH][nH]c(=O)c1C(c1c(C)[nH][nH]c1=O)c1cn(Cc2ccc(Cl)c(Cl)c2)c2ccccc12,18,i,i,i,17,24
O=C1N/C(=C/c2ccc(N3CCCC3)cc2)C(=O)N1c1ccccc1,23,i,i,i,i,i
COc1ccc(Cl)cc1NC(=O)c1nnn(CC(=O)Nc2ccc(OC)c(OC)c2)c1N,i,i,i,i,nt,nt
CCc1sc(C(=O)Nc2ccc(N3CCOCC3)cc2)cc1C,nt,i,nt,nt,nt,nt
Cn1cnnc1SCC(=O)NC1CCCC1,i,i,i,i,nt,nt
SMILES,PP1 counter,NR2E3 ag-1,NR2E3 ag-2,PP5 inh,PP1 confirm,PP5 inh counter
COc1cc(/C=C2\SC(=O)N(CC(=O)Nc3ccc(C)cc3)C2=O)cc(Cl)c1OCC(=O)O,43,i,i,i,46,i
CC(=O)c1ccc2c(c1)C1C=CCC1C(C(=O)O)N2 (centres undefined),nt,i,nt,nt,nt,nt
O=C(N/N=C/c1ccc[nH]1)c1cc(-c2ccc(Cl)cc2)nc2ccccc12,i,i,i,i,nt,nt
N/C(=N\OC(=O)COc1ccc2ccccc2c1Br)c1ccccn1,i,i,i,i,nt,nt
COc1ccc(CCNC(=O)c2ccc3nc(N4CCCCC4)sc3c2)cc1OC,i,i,i,i,nt,nt
COc1ccccc1NC(=O)C(C)OC(=O)CCCOc1ccccc1 (centres undefined),i,i,i,i,nt,nt
COc1ccc(CN2CCN(c3nc4ccccc4s3)CC2)cc1,nt,i,nt,nt,nt,nt
COc1cc(C2C(C(=O)c3cc4ccccc4o3)=C(O)C(=O)N2CCN2CCOCC2)ccc1OCCC(C)C (centres undefined),nt,i,nt,nt,nt,nt
CCc1ccc(NS(=O)(=O)c2ccc3[nH]cc(C(=O)N4CCc5ccccc54)c(=O)c3c2)cc1,18.6,i,i,i,i,i
N#C/C(C(=O)N1CCCCC1)=C1\Nc2ccccc2S1,i,i,i,i,nt,nt
Cc1ccc(S(=O)(=O)NC(=O)C2(C)CCN2C(=O)CCc2ccc(Cl)cc2Cl)nc1 (centres undefined),nt,i,nt,nt,nt,nt
Cc1cc(C)cc(C(=O)NCCCN2CCOCC2)c1,i,i,i,i,nt,nt
N#Cc1c(-c2ccco2)cc(-c2cccnc2)nc1N,28,i,i,i,i,i
S=c1[nH]nc(-c2cc(-c3ccccc3)n[nH]2)n1/N=C/C=C/c1ccccc1,23,i,i,i,17,i
Cc1ccccc1-n1c(SCC(=O)N/N=C/c2c(C)nn(-c3ccccc3)c2C)nc2ccccc2c1=O,18,i,i,i,i,i
N#Cc1c(-c2ccco2)cc(-c2ccccn2)nc1N,27,i,i,i,i,i
CCOc1ccc(C(Nc2cccnc2)c2cc(Cl)c3cccnc3c2O)cc1 (centres undefined),19.4,i,i,i,21.4,i
Oc1cccc2ccc(/C=C/c3cccs3)nc12,24,i,i,i,19,i
O=c1c2ccccc2c(C=Nc2cccc(S(=O)(=O)NCc3ccco3)c2)c(O)n1-c1ccc(Cl)cn1,i,i,i,i,nt,nt
O=C(Nc1nc2n(n1)C(c1ccc(Cl)cc1)CC(c1ccc(Cl)cc1)N2)c1ccco1 (centres undefined),23,nt,i,i,16,i
Cc1ccc(NC2c3ncccc3C(=O)N2c2ccccc2C)cc1C (centres undefined),30.4,i,i,i,25.7,i
Cc1ccc(/C=C(\CCC(=O)O)c2nc3ccccc3s2)cc1[N+](=O)[O-],i,i,i,i,nt,nt
CCn1c(O)c(N=NC(=O)c2ccc(CSc3nncn3C)cc2)c2ccccc21,i,i,i,i,nt,nt
Cn1cnnc1Sc1ccc(/C=C(\CCC(=O)O)c2nc3ccccc3s2)cc1[N+](=O)[O-],i,i,i,i,nt,nt
CN(c1ccccc1)c1ccc(/C=C(\CCC(=O)O)c2nc3ccccc3s2)cc1[N+](=O)[O-],26.0,i,i,i,i,i
N#CN1CCC(NS(=O)(=O)c2ccc(C(F)(F)F)cc2)CC1,nt,i,nt,nt,nt,nt
O=C(NCCc1ccccc1)c1nc2c(nnn2Cc2ccccc2Cl)c(=O)[nH]1,47,i,i,i,21,i
